Experimental data as given in publication PMC3103050 (Genes to cells : devoted to molecular & cellular mechanisms, 2009).
Like-named read-outs stand apart in the source and are kept apart here. Blank lines part the entries; values can stand above or below the molecule they belong to.

B1: GST-REV1(826–1251) (domain or fragment, human, UniProt Q9UBZ9 826-1251, looked up)
chain: PTNLNPSTCPSRPSVQSSHFPSGSYSVRDVFQVQKAKKSTEEEHKEVFRAAVDLEISSASRTCTFLPPFPAHLPTSPDTNKAESSGKWNGLHTPVSVQSRLNLSIEVPSPSQLDQSVLEALPPDLREQVEQVCAVQQAESHGDKKKEPVNGCNTGILPQPVGTVLLQIPEPQESNSDAGINLIALPAFSQVDPEVFAALPAELQRELKAAYDQRQRQGENSTHQQSASASVPKNPLLHLKAAVKEKKRNKKKKTIGSPKRIQSPLNNKLLNSPAKTLPGACGSPQKLIDGFLKHEGPPAEKPLEELSASTSGVPGLSSLQSDPAGCVRPPAPNLAGAVEFNDVKTLLREWITTISDPMEEDILQVVKYCTDLIEEKDLEKLDLVIKYMKRLMQQSVESVWNMAFDFILDNVQVVLQQTYGSTLKVT

Tests used:
[1] = biological target: T1, His-REV1(1130–1251) (Homo sapiens, UniProt Q9UBZ9); experiment: Surface plasmon resonance, His-REV1; type: binding; settings: SPR, BIACORE 2000, CM5 chip; His-REV1(1130–1251) 1.1 µM in Fig. 2A
T1 sequence (Q9UBZ9 1130-1251): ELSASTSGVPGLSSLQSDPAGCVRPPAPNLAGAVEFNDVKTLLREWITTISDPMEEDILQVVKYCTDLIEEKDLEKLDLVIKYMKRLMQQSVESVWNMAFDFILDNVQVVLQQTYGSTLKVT
Summary of the method: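 SPR on BIACORE 2000. Synthetic peptides carrying an added N-terminal Cys were thiol-coupled to CM5 dextran. His-REV1(1130–1251) was cut from a GST-His fusion with Factor Xa, purified on Ni-NTA, then cleared of uncleaved fusion on glutathione resin. Varying concentrations were injected in 10 mM HEPES pH 7.5, 150 mM NaCl, 3 mM EDTA, 0.005% P20 at 20 µl/min, 25°C; contact 60 s, dissociation 120 s. Control-cell signal was subtracted. Kd came from equilibrium analysis of mean signals.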

[2] = system: REV1(1130–1218); experiment: Surface plasmon resonance, REV1; type: binding, human; settings: SPR; REV1 derivative lacking a portion essential for the interaction with Polκ; data not shown
[3] = biological target: PCNA (Homo sapiens, UniProt P12004); experiment: Surface plasmon resonance, PCNA binding to immobilized peptides; settings: SPR; data not shown
PCNA (Homo sapiens, UniProt P12004), sequence (P12004 whole entry, species assumed): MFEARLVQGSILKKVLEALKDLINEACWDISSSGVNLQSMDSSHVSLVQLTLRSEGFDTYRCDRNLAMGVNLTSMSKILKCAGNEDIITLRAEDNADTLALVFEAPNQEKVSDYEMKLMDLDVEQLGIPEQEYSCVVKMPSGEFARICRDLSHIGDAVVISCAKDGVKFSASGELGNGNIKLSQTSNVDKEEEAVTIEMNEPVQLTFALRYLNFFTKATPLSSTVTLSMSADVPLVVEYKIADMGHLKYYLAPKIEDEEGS
Summary of the method: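 PCNA binding by SPR against synthetic peptides that carry an added N-terminal Cys, coupled through the sulfhydryl to CM5 carboxylated dextran sensor chips by thiol activation chemistry. The peptide–protein signal minus the control-cell signal was analysed and scored + or −.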

[4] = biological target: T2, PCNA (UniProt P12004 1-261); experiment: SPR
T2 sequence (P12004 whole entry): as the sequence (P12004 whole entry, species assumed) above

[5] = biological target: T2, PCNA; experiment: SPR; remark: listed apart in the source
[6] = biological target: T3, His-Polκ(1–615) (human, UniProt Q9UBT6 1-615); experiment: pull-down
T3 sequence (looked up): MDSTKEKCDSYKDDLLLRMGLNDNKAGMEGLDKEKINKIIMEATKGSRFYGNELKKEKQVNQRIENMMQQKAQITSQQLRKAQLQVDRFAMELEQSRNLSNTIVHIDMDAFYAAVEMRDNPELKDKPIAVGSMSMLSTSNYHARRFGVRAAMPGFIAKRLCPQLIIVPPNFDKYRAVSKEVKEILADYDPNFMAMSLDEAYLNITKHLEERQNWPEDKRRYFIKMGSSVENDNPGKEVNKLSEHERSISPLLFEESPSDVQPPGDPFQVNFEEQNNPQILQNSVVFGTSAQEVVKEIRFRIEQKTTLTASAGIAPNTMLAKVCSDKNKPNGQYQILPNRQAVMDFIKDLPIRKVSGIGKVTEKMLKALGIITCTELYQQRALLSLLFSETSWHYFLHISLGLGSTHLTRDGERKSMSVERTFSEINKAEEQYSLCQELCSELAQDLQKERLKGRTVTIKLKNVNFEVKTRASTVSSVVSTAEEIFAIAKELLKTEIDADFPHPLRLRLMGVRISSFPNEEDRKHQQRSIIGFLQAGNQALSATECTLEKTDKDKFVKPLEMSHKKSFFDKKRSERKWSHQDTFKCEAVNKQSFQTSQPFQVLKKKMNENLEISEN

[7] = biological target: T4, His-REV1(1130–1251) (human, UniProt Q9UBZ9 1130-1251); experiment: SPR
T4 sequence (looked up): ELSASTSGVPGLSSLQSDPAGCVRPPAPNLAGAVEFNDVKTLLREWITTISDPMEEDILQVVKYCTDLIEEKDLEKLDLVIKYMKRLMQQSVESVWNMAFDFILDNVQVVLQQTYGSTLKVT

[8] = biological target: B1; experiment: pull-down

Molecule: CEMSHKKSAADKKRSER [κ560-575AA]
Binding of His-REV1(1130–1251) / REV1-CTD to immobilized peptide (in words) [1]: but not to κ560-575AA
Interaction of REV1(1130–1218) with immobilized peptide (in words) [2]: failed to interact

Molecule: B1
binding result [6]: binds

Molecule: CQSTGTEPFFKQKSLLL [η524-539FF]
Kd [7]: 13 µM

Molecule: CKKSFFDKKRSER [κ564-575FF]
binding result [8]: binds

Molecule: CSHKKSFFDKKRSER [κ562-575FF]
binding result [8]: binds

Results, then the molecule that gave them:

PCNA binding to immobilized peptide (in words) [3]: failed to bind
Molecule: CKRPRPEGMQTLESAAKPLTH [η694-713AA]

Binding of His-REV1(1130–1251) / REV1-CTD to immobilized peptide (in words) [1]: failure of κ558-571FF to bind REV1-CTD
Molecule: CPLEMSHKKSFFDKK [κ558-571FF]

Kd [4]: ~0.4 µM
Kd [5]: ~0.3 µM
Molecule: CKRPRPEGMQTLESFFKPLTH [η694-713FF]

Kd [7]: 69 µM
Molecule: CASRGVLSFFSKKQMQD [ι539-554FF]

Kd [7]: 7.6 µM
Molecule: CEMSHKKSFFDKKRSER [κ560-575FF]
